The array DNA melting data of Ke et al. (doi:10.1101/2024.01.08.574731)

How the values were obtained:
[1] = melting temperature; fluorescence melt of hairpins on a sequencing array, two-state fit, raised by 9.35 °C to match UV melts; details: sodium 0.088 M
How it was run: (§1)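 Cy3 fluorescence of library hairpins on a sequenced MiSeq flow cell, with annealed Cy3 and quencher oligos, was imaged in 50 mM Na-HEPES pH 8.0, 25 mM NaCl in 2.5 °C steps up to 60 °C. Signals were normalised to pre-quench Cy3 and to control variants. Melting temperature and folding enthalpy came from bootstrapped two-state fits, inverse-variance combined over four replicates. Fitted temperatures were raised by 9.35 °C to match UV melts.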

[2] = folding enthalpy; higher = less favourable; fluorescence melt of hairpins on a sequencing array, two-state fit; details: sodium 0.088 M
How it was run: as §1

Sequence	Tm [1]	folding enthalpy [2]
TGGCAGAAATGCCA (((((....)))))	54.2 °C	-23.3 kcal/mol
TGGGAGAAATCCCA (((((....)))))	40.7 °C	-19.5 kcal/mol
TGGTAGAAATACCA (((((....)))))	36.8 °C	-12.8 kcal/mol
TGTAAGAAATTACA (((((....)))))	20.6 °C	-7.98 kcal/mol
TGTAGGAAACTACA (((((....)))))	36.9 °C	-16.9 kcal/mol
TGTTGGAAACAACA (((((....)))))	42.9 °C	-18.5 kcal/mol
TGTTTGAAAAAACA (((((....)))))	29.3 °C	-8.4 kcal/mol
TTAGTGAAAACTAA (((((....)))))	27.8 °C	-8.57 kcal/mol
TTATGGAAACATAA (((((....)))))	22.8 °C	-8.55 kcal/mol
TTCCCGAAAGGGAA (((((....)))))	56.1 °C	-24 kcal/mol
TTCCTGAAAAGGAA (((((....)))))	39.9 °C	-15 kcal/mol
TTGTAGAAATACAA (((((....)))))	24.9 °C	-6.32 kcal/mol
TTTCCGAAAGGAAA (((((....)))))	49.3 °C	-19 kcal/mol
